Source: PubChem
APJ agonist = agonists of human apelin receptor APJ, primary screen, CHO-K1 cells, PathHunter beta-arrestin, luminescence; P35414; 0% DMSO wells, 100% apelin; activation, % at 20 µM; hit rate 0.11% among 330,000; AID 2520, 2010;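 active = activation more than six SD over the plate average, tested at 20 µM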;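 note: 0% = DMSO alone and 100% = apelin-13 at 10 nM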
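Test system: CHO-K1 APJ beta-arrestin complementation cell line | Compound: Single test compound dose, 20 µM final, 1% DMSO | Incubation: Compound 90 min 25 °C, reagent 1 h | Measured by: beta-gal luminescence | Read-out basis: APJ–arrestin association signal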
CCR6 antagonist = CCR6 receptor antagonists, primary screen, cell-based, CHO-K1, luminescence, beta-arrestin, uHTS; C-C chemokine receptor type 6 (Homo sapiens), P51684; inhibition, % at 20 µM; AID 493098, 2011; hit rate 0.49% among 340,000; CHO-K1 CCR6 PathHunter beta-arrestin, CCL20-stimulated;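 active = compounds whose inhibition of the agonist-driven luminescence signal at 20 µM reaches about 50%, limit read from the data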;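 note: cells stimulated with CCL20 at 14 nM final; plate controls were DMSO with CCL20 for no effect and DMSO without agonist for full effect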
Target sequence (P51684 whole entry, looked up): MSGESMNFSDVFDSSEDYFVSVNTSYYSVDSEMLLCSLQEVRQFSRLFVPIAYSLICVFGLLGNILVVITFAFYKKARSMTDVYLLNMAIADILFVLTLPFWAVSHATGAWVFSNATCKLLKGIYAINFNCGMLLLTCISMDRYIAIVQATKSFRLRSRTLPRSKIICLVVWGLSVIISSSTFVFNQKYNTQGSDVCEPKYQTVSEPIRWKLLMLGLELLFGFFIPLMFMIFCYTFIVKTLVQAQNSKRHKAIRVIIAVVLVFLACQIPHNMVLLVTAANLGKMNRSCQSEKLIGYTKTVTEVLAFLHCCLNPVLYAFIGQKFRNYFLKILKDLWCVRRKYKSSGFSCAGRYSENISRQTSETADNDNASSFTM
EBI2 antag = EBI2 receptor antagonists, beta-arrestin recruitment, primary screen, cell-based, luminescence, 7a,25-OHC stimulation, uHTS; G-protein coupled receptor 183 (Homo sapiens), P32249; 7a,25-OHC stimulated; inhibition, % at 5 µM; hit rate 0.81% among 360,000; in the data active = inhibition above about 38%;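 note: enzyme fragment complementation signal reports receptor beta-arrestin coupling in cells; 0% = agonist plus DMSO wells and 100% = wells without agonist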
CXCR6 inh = CXCR6 receptor inhibitors, primary screen, cell-based, beta-arrestin, luminescence, CHO-K1 PathHunter, 1536-well. hit rate 0.36% among 360,000. inhibition, % at 20 µM. C-X-C chemokine receptor type 6 (Homo sapiens), O00574; in the data active = inhibition above about 34%, passing the limit was not always enough;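 note: antagonist mode with CXCL16 agonist at 10 nM final; 0% = 10 nM CXCL16 with DMSO and 100% = unstimulated wells without agonist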
HTR2A ag = mouse Htr2a agonists via beta-arrestin recruitment, primary screen, cell-based, luminescence. CHO-K1 mHTR2A beta-arrestin complementation; percent of 30 µM serotonin response. activation, % at 7.6 µM. hit rate 0.66% among 360,000. 5-hydroxytryptamine receptor 2A (Mus musculus), P35363;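 active = activation above a run cutoff, the mean activation of all tested compounds plus 3 SD, cut at about 14% in these data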;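 note: 0% = plate median of compound wells and 100% = 30 µM serotonin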
APJ antag = antagonists of human apelin receptor APJ, primary screen, CHO-K1 cells, beta-arrestin complementation, luminescence | hit rate 0.32% among 330,000 | P35414 | inhibition, % at 20 µM;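 active = inhibition above about 40% at 20 µM, limit read from the data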;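 note: cells challenged with 10 nM apelin-13 agonist together with compound; plate controls were apelin-13 plus DMSO wells for no effect and DMSO wells lacking apelin-13 for full effect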
OPRM1 ag = OPRM1 agonists via beta-arrestin recruitment, confirmation, counter-screen for mouse HTR2A agonist project, cell-based, luminescence, single concentration; U2OS OPRM1 beta-arrestin PathHunter; DMSO 0%, DAMGO 9.3 µM 100%; hit rate 5.3% among 2,300; activation, % at 9.3 µM; shares compounds with HTR2A ag; AID 624380, 2012;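 active = mean activation above the mean of DMSO-only wells plus 3 SD, cut at about 0.5% in these data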
HTR2A ag conf = mouse HTR2A agonists, beta-arrestin recruitment, confirmation, cell-based, luminescence, CHO-K1 PathHunter, triplicate; shares compounds with HTR2A ag; DMSO 0%, 30 µM serotonin 100%; activation, % at 7.6 µM; hit rate 19% among 2,300; AID 624381, 2012;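 active = mean activation across triplicates above the hit threshold derived in the original primary screen, cut at about 15% in these data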
EBI2 conf = EBI2 antagonist hit retest, beta-arrestin, confirmation, cell-based, single concentration, luminescence, 7a,25-OHC stimulation; shares compounds with EBI2 antag; 7a,25-OHC antagonism; inhibition, % at 5 µM; hit rate 29% among 2,400;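 active = inhibition of at least 50%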
EBI2 agonist = EBI2 agonist activity of antagonist hits, confirmation, counter-screen for EBI2 antagonist project, cell-based, single concentration, agonist mode, luminescence; 2,400 tested, under 10 active; shares compounds with EBI2 antag; activation, % at 5 µM; EBI2-expressing cells, 60 min; 0% vehicle, 100% 7α,25-dihydroxycholesterol control;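 active = activation of at least 50%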
bGal counter = E. coli beta-galactosidase enzyme inhibition, confirmation, counter-screen for EBI2 antagonist project, biochemical, luminescence, single concentration | AID 652176, 2013 | purified beta-galactosidase, luminescent Galacton Star, 15 min | hit rate 1% among 2,400 | inhibition, % at 5 µM | shares compounds with EBI2 antag;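 active = replicate-average signal at least 3 plate SD below neutral wells, shown as high inhibition, flagging enzyme-inhibiting false positives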;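 note: 0% = DMSO wells with enzyme and 100% = wells lacking enzyme; higher means stronger loss of beta-gal luminescence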
Active calls of the source: *; . = not tested or not shown. This is a sample that favours compounds with a hit; in the whole collection about 2.2% have one here.

SMILES	APJ agonist	CCR6 antagonist	EBI2 antag	CXCR6 inh	HTR2A ag	APJ antag	OPRM1 ag	HTR2A ag conf	others
C(=C\c1ccccc1)/CN1CCN(C(c2cccc3ccccc23)c2nnnn2-c2ccc3c(c2)OCCO3)CC1 (stereo not given)	.	.	55*	6	-10	.	.	.	EBI2 conf=22;EBI2 agonist=0;bGal counter=-18
COC(=O)C1CCN(CCCOc2ccc(CN3CCN(c4ccc([N+](=O)[O-])cc4)CC3)cc2)CC1	-2	45	8	10	25*	21	0	75*
COc1ccc(NC(=O)OCC(C)C)cc1OC	-3	-35	-3	2	-5	14	.	.
CCOc1ccc(OCC(=O)N2CCC3(CC2)CC(=O)c2ccccc2O3)cc1	-1	13	84*	-1	19*	-47	0	2	EBI2 conf=52*;EBI2 agonist=0;bGal counter=-17
CN(CC(=O)Nc1ccc(F)cc1)C(=O)CN1C(=O)NC2(CCCC2)C1=O	-5	5	1	-4	20*	-27	-1	-4
Cc1cc(C)cc(C(O)c2ncc(-c3ccccc3Cl)[nH]2)c1 (stereo not given)	.	.	-6	6	0	.	.	.
c1ccc(Cc2nnc(Sc3ccccc3)c3ccccc23)cc1	-3	-1	-14	12	26*	-8	0	9
CCn1c(CNC(=O)COc2ccc(C(C)C)cc2)nnc1SCC(=O)Nc1ccccc1C(C)C	5	5	1	0	18*	-7	0	2
CCOC(=O)[C@]12CCC=C1N(Cc1ccc(Cl)cc1Cl)C(=O)[C@H](CC(=O)N1CCOCC1)C2	.	.	2	3	-2	.	.	.
COc1ccc(-c2cnc3c(NC=O)cc(-c4ccc(S(C)(=O)=O)cc4)cn23)cc1OC	.	.	-48	-2	15*	.	0	12
Cc1ccc(C(=O)N=c2sccn2C)cc1C	5	-3	0	10	18*	-8	-1	-4
CCCS(=O)(=O)NC(=O)C1(C)CCCN(C(=O)c2ccccc2F)C1 (stereo not given)	.	.	-4	-2	3	.	.	.
COc1ccc(NC(=S)N2CCN(Cc3ccccc3)CC2)cc1	1	1	15	-5	-2	-2	.	.
COc1ccccc1CCNC(=O)c1c(N)[nH]c(C(=O)c2ccccc2)c1-c1ccc(Br)cc1	.	.	8	10	4	.	.	.
COc1ccc(C(=O)N2CCN(c3ccc(C)cc3)CC2)cc1OC	0	-9	17	2	-6	-9	.	.
Oc1ccc(Cl)c(CN2CCN(c3ncc(Cc4ccccc4)cn3)CC2)c1	.	.	1	.	3	.	.	.
CC(=O)OC(C(=O)Nc1nccs1)c1ccccc1 (stereo not given)	0	9	-1	-1	16*	9	-1	-2
CC1(C(=O)Nc2cccc(NS(C)(=O)=O)c2)Cc2c(-c3ccc(C(N)=O)cc3)ccnc2O1 (stereo not given)	.	.	-6	3	-8	.	.	.
C=C(C)COc1ccc(-c2nc(N)nc(C)c2-c2ccc(OC)cc2)c(O)c1	-3	2	44*	7	18*	2	0	2	EBI2 conf=22;EBI2 agonist=-1;bGal counter=-14
O=C(NCCc1ccccc1)C1CCCN(S(=O)(=O)c2cnc[nH]2)C1 (stereo not given)	-3	-1	1	-1	-2	-9	.	.
O=C(O)C1CCCCC1C(=O)NCCc1cccc(Cl)c1 (stereo not given)	1	-15	6	3	35*	-12	0	-1
COC(=O)CN1C(c2ccc(Cl)cc2)=Nc2ccc(Cl)cc2C1c1ccccc1 (stereo not given)	-3	19	18	12	15*	8	0	-1
COc1ccccc1CNC(=O)C[C@H]1CC[C@@H]2[C@H](COC[C@H](O)CN2Cc2ccc3c(c2)OCO3)O1	.	.	-5	.	25*	.	-1	1
COC(=O)[C@@]12C[C@@H](CC(=O)NCc3ccc(C)o3)C(=O)N(Cc3ccccc3)C1=CCC(C)(C)C2	.	.	6	.	-2	.	.	.
COc1ccc(/C=N/N2C(=O)CSC2=S)cc1	9	9	-9	-8	-4	-10	.	.
SMILES	APJ agonist	CCR6 antagonist	EBI2 antag	CXCR6 inh	HTR2A ag	APJ antag	OPRM1 ag	HTR2A ag conf	others
Cc1ccccc1N/C(=N/S(=O)(=O)c1ccccc1)c1ccc(F)cc1	-1	7	0	5	4	0	.	.
Fc1cccc(Cc2c(-c3ccco3)nc3ccc(Br)cn23)c1	.	.	14	-3	-2	.	.	.
Nc1nc(CN2CCN(c3cccc(Cl)c3)CC2)nc(N2CCCc3ccccc32)n1	-2	-30	7	-12	24*	-12	0	77*
COCCNCC(=O)N1CCCCCC1	2	7	-16	-4	17*	0	-1	-2
O=C(NCCN1CCN(c2ccccc2F)CC1)C1CCCN(S(=O)(=O)c2cnc[nH]2)C1 (stereo not given)	-5	11	-8	3	19*	-1	-1	60*
COC(=O)c1cc2ccsc2n1CC(=O)Nc1cc(Cl)ccc1OC	0	9	13	1	19*	0	-1	-4
CCOC(=O)N1CCN(C(=O)/C=C/c2ccc(OC)c(OC)c2)CC1	2	11	28	9	3	-3	.	.
